Measurements from ChEMBL document CHEMBL1145477, “Activity of T-1106 in a hamster model of yellow Fever virus infection” (Antimicrob Agents Chemother, 2007).
Active and inactive are the calls of the source. No cut-off for these calls is given here.

Tests used:
Yellow fever virus [1] = experiment: Antiviral activity against YFV infected in african green monkey Vero cells assessed as reduction in cytopathic effect after 6 days; type: functional, organism-based; details: 144 h
In short: (§1)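 Jimenez hamster-adapted YFV at 10 CCID50/well on Vero or CV-1 monolayers; seven drug concentrations added 5–10 min before virus; 37°C for 6 days. CPE scored microscopically, then neutral red uptake (0.34% dye, 2 h, eluted and quantified). EC50 derived; CC50 from uninfected drug-treated cells; SI = CC50/EC50.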

Yellow fever virus [2] = experiment: Antiviral activity against YFV infected in african green monkey CV1 cells assessed as reduction in cytopathic effect after 6 days; type: functional, organism-based; details: CV-1, 144 h; in short: as §1
[3] = Selectivity index, ratio of CC50 for african green monkey Vero cells to EC50 for YFV infected in Vero cells; type: functional; in short: as §1
[4] = Selectivity index, ratio of CC50 for african green monkey CV1 cells to EC50 for YFV infected in CV1 cells; type: functional, CV-1; in short: as §1
Yellow fever virus [5] = experiment: Antiviral activity against YFV Jimenez infected in Syrian golden hamster assessed as mean day to death after 21 days post-infection at 10 mg/kg, ip bid for 7 days; type: functional; details: route intraperitoneal
Syrian golden hamster [6] = experiment: Toxicity in YFV infected Syrian golden hamster assessed as survival of animals at 100 mg/kg/day, ip bid for 7 days; type: organism-based, Mesocricetus auratus; design: route intraperitoneal; details: in vivo, 168 h
In short: (§2)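 Female Syrian golden hamsters (~100 g), toxicity-control groups of three, sham-infected. Drug suspended in saline or 0.4% carboxymethyl cellulose, given i.p. b.i.d. 12 h apart from −4 h through 7 days. Mortality checked daily; weight taken at 0, 3 and 6 dpi, with change taken as 3-to-6 dpi difference.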

Syrian golden hamster [7] = experiment: Toxicity in YFV infected Syrian golden hamster assessed as survival of animals at 32 mg/kg/day, ip bid for 7 days; type: organism-based, Mesocricetus auratus; design: route intraperitoneal; details: in vivo, 168 h; in short: as §2
Syrian golden hamster [8] = experiment: Toxicity in YFV infected Syrian golden hamster assessed as assessed as weight change at 32 mg/kg/day, ip bid for 7 days; type: organism-based, Mesocricetus auratus; design: route intraperitoneal; details: in vivo, 168 h; in short: as §2
Syrian golden hamster [9] = experiment: Toxicity in YFV infected Syrian golden hamster assessed as assessed as weight change at 100 mg/kg/day, ip bid for 7 days; type: organism-based, Mesocricetus auratus; design: route intraperitoneal; details: in vivo, 168 h; in short: as §2
Yellow fever virus [10] = experiment: Antiviral activity against YFV Jimenez infected in Syrian golden hamster assessed as mean day to death after 21 days post-infection at 32 mg/kg, ip bid for 7 days; type: functional; details: route intraperitoneal
Yellow fever virus [11] = experiment: Antiviral activity against YFV Jimenez infected in Syrian golden hamster assessed as mean day to death after 21 days post-infection at 100 mg/kg, ip bid for 7 days; type: functional; details: route intraperitoneal
Yellow fever virus [12] = experiment: Antiviral activity against YFV Jimenez infected in Syrian golden hamster assessed as survival of animal at 100 mg/kg, bid ip for 7 days; type: functional, organism-based; design: dose 100 mg/kg
Yellow fever virus [13] = experiment: Antiviral activity against YFV Jimenez infected in Syrian golden hamster assessed as survival of animal at 32 mg/kg, ip bid for 7 days; type: functional, organism-based; design: dose 32 mg/kg
Yellow fever virus [14] = experiment: Antiviral activity against YFV Jimenez infected in Syrian golden hamster assessed as survival of animal at 10 mg/kg, ip bid for 7 days; type: functional; details: route intraperitoneal
Yellow fever virus [15] = experiment: Antiviral activity against YFV Jimenez infected in Syrian golden hamster assessed as survival of animal at 100 mg/kg, po for 7 days; type: functional, organism-based; design: dose 100 mg/kg
Yellow fever virus [16] = experiment: Antiviral activity against YFV Jimenez infected in Syrian golden hamster assessed as survival of animal at 32 mg/kg, po for 7 days; type: functional, organism-based; design: dose 32 mg/kg
Yellow fever virus [17] = experiment: Antiviral activity against YFV Jimenez infected in Syrian golden hamster assessed as mean day to death after 21 days post-infection at 100 mg/kg, po bid for 7 days; type: functional
Yellow fever virus [18] = experiment: Antiviral activity against YFV Jimenez infected in Syrian golden hamster assessed as mean day to death after 21 days post-infection at 32 mg/kg, po bid for 7 days; type: functional
Yellow fever virus [19] = experiment: Antiviral activity against YFV Jimenez infected in Syrian golden hamster assessed as serum alanine aminotransferase at 100 mg/kg, ip bid for 7 days; type: functional; details: route intraperitoneal
In short: (§3)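 YFV (Jimenez)-infected female hamsters were treated b.i.d. i.p. or p.o. Serum was drawn by ocular sinus at 6 dpi. ALT was read with a colorimetric kit adapted to microplates: substrate plus serum for 30 min at 37°C, then colour reagent and developer, absorbance at 505 nm. Values are IU/liter against saline controls.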

Yellow fever virus [20] = experiment: Antiviral activity against YFV Jimenez infected in Syrian golden hamster assessed as serum alanine aminotransferase at 32 mg/kg, ip bid for 7 days; type: functional; details: route intraperitoneal; in short: as §3
Yellow fever virus [21] = experiment: Antiviral activity against YFV Jimenez infected in Syrian golden hamster assessed as serum alanine aminotransferase at 10 mg/kg, ip bid for 7 days; type: functional; details: route intraperitoneal; in short: as §3
Yellow fever virus [22] = experiment: Antiviral activity against YFV Jimenez infected in Syrian golden hamster assessed as serum alanine aminotransferase at 100 mg/kg, po bid for 7 days; type: functional; in short: as §3
Yellow fever virus [23] = experiment: Antiviral activity against YFV Jimenez infected in Syrian golden hamster assessed as serum alanine aminotransferase at 32 mg/kg, po bid for 7 days; type: functional; in short: as §3
Yellow fever virus [24] = experiment: Antiviral activity against YFV Jimenez infected in Syrian golden hamster liver assessed as alanine aminotransferase at 100 mg/kg/day, ip bid for 8 days administered after 1 day post-infection; type: functional; details: route intraperitoneal; in short: as §3
Yellow fever virus [25] = experiment: Antiviral activity against YFV Jimenez infected in Syrian golden hamster liver assessed as weight change at 100 mg/kg/day, ip bid for 8 days administered after 4 day post-infection; type: functional; details: route intraperitoneal
Yellow fever virus [26] = experiment: Antiviral activity against YFV Jimenez infected in Syrian golden hamster liver assessed as weight change at 100 mg/kg/day, ip bid for 8 days administered after 5 day post-infection; type: functional; details: route intraperitoneal
Yellow fever virus [27] = experiment: Antiviral activity against YFV Jimenez infected in Syrian golden hamster assessed as weight change at 100 mg/kg, ip bid for 7 days; type: functional; details: route intraperitoneal
Yellow fever virus [28] = experiment: Antiviral activity against YFV Jimenez infected in Syrian golden hamster assessed as weight change at 32 mg/kg, ip bid for 7 days; type: functional; details: route intraperitoneal
Yellow fever virus [29] = experiment: Antiviral activity against YFV Jimenez infected in Syrian golden hamster assessed as weight change at 10 mg/kg, ip bid for 7 days; type: functional; details: route intraperitoneal
Yellow fever virus [30] = experiment: Antiviral activity against YFV Jimenez infected in Syrian golden hamster assessed as weight change at 100 mg/kg, po bid for 7 days; type: functional
Yellow fever virus [31] = experiment: Antiviral activity against YFV Jimenez infected in Syrian golden hamster assessed as weight change at 32 mg/kg, po bid for 7 days; type: functional
Yellow fever virus [32] = experiment: Antiviral activity against YFV Jimenez infected in Syrian golden hamster liver administered 4 hrs before viral challenge twice daily for 4 days post-infection by infectious cell culture assay; type: functional, organism-based
In short: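 Liver was collected at necropsy 4 dpi from 5 hamsters per group, after b.i.d. dosing that began 4 h before i.p. Jimenez YFV challenge. Homogenates were diluted serially from 10−1 to 10−8 onto semiconfluent Vero cells in four replicate columns. CPE was scored microscopically after 6 days, and titer was extrapolated from dilution and tissue weight.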

Yellow fever virus [33] = experiment: Antiviral activity against YFV Jimenez infected in Syrian golden hamster liver assessed as survival at 100 mg/kg/day, ip bid for 8 days administered after 1 day post-infection; type: functional, organism-based
Yellow fever virus [34] = experiment: Antiviral activity against YFV Jimenez infected in Syrian golden hamster liver assessed as survival at 100 mg/kg/day, ip bid for 8 days administered after 2 days post-infection; type: functional, organism-based
Yellow fever virus [35] = experiment: Antiviral activity against YFV Jimenez infected in Syrian golden hamster liver treated 4 hrs before viral challenge assessed as survival at 100 mg/kg/day, ip bid for 8 days; type: functional, organism-based
Yellow fever virus [36] = experiment: Antiviral activity against YFV Jimenez infected in Syrian golden hamster liver assessed as survival at 100 mg/kg/day, ip bid for 8 days administered after 3 days post-infection; type: functional, organism-based
Yellow fever virus [37] = experiment: Antiviral activity against YFV Jimenez infected in Syrian golden hamster liver assessed as mean day to death at 100 mg/kg/day, ip bid for 8 days administered after 1 day post-infection; type: functional; details: route intraperitoneal
Yellow fever virus [38] = experiment: Antiviral activity against YFV Jimenez infected in Syrian golden hamster liver assessed as mean day to death at 100 mg/kg/day, ip bid for 8 days administered after 2 days post-infection; type: functional; details: route intraperitoneal
Yellow fever virus [39] = experiment: Antiviral activity against YFV Jimenez infected in Syrian golden hamster liver assessed as mean day to death at 100 mg/kg/day, ip bid for 8 days administered after 3 days post-infection; type: functional; details: route intraperitoneal
Yellow fever virus [40] = experiment: Antiviral activity against YFV Jimenez infected in Syrian golden hamster liver treated 4 hrs before viral challenge assessed as mean day to death at 100 mg/kg/day, ip bid for 8 days; type: functional; details: route intraperitoneal
Yellow fever virus [41] = experiment: Antiviral activity against YFV Jimenez infected in Syrian golden hamster liver treated 4 hrs before viral challenge assessed as serum alanine aminotransferase at 100 mg/kg/day, ip bid for 8 days; type: functional; details: route intraperitoneal; in short: as §3
Yellow fever virus [42] = experiment: Antiviral activity against YFV Jimenez infected in Syrian golden hamster liver assessed as alanine aminotransferase at 100 mg/kg/day, ip bid for 8 days administered after 2 days post-infection; type: functional; details: route intraperitoneal; in short: as §3
Yellow fever virus [43] = experiment: Antiviral activity against YFV Jimenez infected in Syrian golden hamster liver assessed as alanine aminotransferase at 100 mg/kg/day, ip bid for 8 days administered after 3 days post-infection; type: functional; details: route intraperitoneal; in short: as §3
Yellow fever virus [44] = experiment: Antiviral activity against YFV Jimenez infected in Syrian golden hamster liver treated 4 hrs before viral challenge assessed as weight change at 100 mg/kg/day, ip bid for 8 days; type: functional; details: route intraperitoneal
Yellow fever virus [45] = experiment: Antiviral activity against YFV Jimenez infected in Syrian golden hamster liver assessed as weight change at 100 mg/kg/day, ip bid for 8 days administered after 1 day post-infection; type: functional; details: route intraperitoneal
Yellow fever virus [46] = experiment: Antiviral activity against YFV Jimenez infected in Syrian golden hamster liver assessed as weight change at 100 mg/kg/day, ip bid for 8 days administered after 2 days post-infection; type: functional; details: route intraperitoneal
Yellow fever virus [47] = experiment: Antiviral activity against YFV Jimenez infected in Syrian golden hamster liver assessed as weight change at 100 mg/kg/day, ip bid for 8 days administered after 3 days post-infection; type: functional; details: route intraperitoneal
[48] = Toxicity in MDBK cells; type: cell-based, Bos taurus; details: cattle
[49] = Selectivity index, ratio of CC50 for MDBK cells to […] for BVDV; type: functional
Yellow fever virus [50] = experiment: Antiviral activity against YFV Jimenez infected in Syrian golden hamster liver assessed as mean day to death at 100 mg/kg/day, ip bid for 8 days administered after 4 day post-infection; type: functional; details: route intraperitoneal
Yellow fever virus [51] = experiment: Antiviral activity against YFV Jimenez infected in Syrian golden hamster liver assessed as mean day to death at 100 mg/kg/day, ip bid for 8 days administered after 5 day post-infection; type: functional; details: route intraperitoneal
Yellow fever virus [52] = experiment: Antiviral activity against YFV Jimenez infected in Syrian golden hamster liver assessed as alanine aminotransferase at 100 mg/kg/day, ip bid for 8 days administered after 4 day post-infection; type: functional; details: route intraperitoneal; in short: as §3
Yellow fever virus [53] = experiment: Antiviral activity against YFV Jimenez infected in Syrian golden hamster liver assessed as alanine aminotransferase at 100 mg/kg/day, ip bid for 8 days administered after 5 day post-infection; type: functional; details: route intraperitoneal; in short: as §3

NC(=O)c1nccn([C@@H]2O[C@H](CO)[C@@H](O)[C@H]2O)c1=O
EC50 (Yellow fever virus [1]): > 100 µg/mL
EC50 (Yellow fever virus [2]): > 100 µg/mL
Ratio CC50/EC50 [3]: 1
Ratio CC50/EC50 [4]: 1
Activity (Yellow fever virus [5]): 8 days
Activity (Syrian golden hamster [6]): Non-toxic
Activity (Syrian golden hamster [7]): Non-toxic
Activity (Syrian golden hamster [8]): 8.3 g
Activity (Syrian golden hamster [9]): 5.3 g
Activity (Yellow fever virus [10]): >21 days
Activity (Yellow fever virus [11]): >21 days
Activity (Yellow fever virus [12]): Active
Activity (Yellow fever virus [13]): Active
Activity (Yellow fever virus [14]): 80%
Activity (Yellow fever virus [15]): Active
Activity (Yellow fever virus [16]): Active
Activity (Yellow fever virus [17]): >21 days
Activity (Yellow fever virus [18]): >21 days
Activity (Yellow fever virus [19]): 56 IU/L
Activity (Yellow fever virus [20]): 65 IU/L
Activity (Yellow fever virus [21]): 174 IU/L
Activity (Yellow fever virus [22]): 56 IU/L
Activity (Yellow fever virus [23]): 61 IU/L
Activity (Yellow fever virus [24]): 56 IU/L
Activity (Yellow fever virus [25]): -4.7 g
Activity (Yellow fever virus [26]): -6.9 g
Activity (Yellow fever virus [27]): 7.1 g
Activity (Yellow fever virus [28]): 5.2 g
Activity (Yellow fever virus [29]): -1.8 g
Activity (Yellow fever virus [30]): 6.3 g
Activity (Yellow fever virus [31]): 4.4 g
Activity (Yellow fever virus [32]): Active
Activity (Yellow fever virus [33]): Active
Activity (Yellow fever virus [34]): Active
Activity (Yellow fever virus [35]): Active
Activity (Yellow fever virus [36]): Active
Activity (Yellow fever virus [37]): >21 days
Activity (Yellow fever virus [38]): >21 days
Activity (Yellow fever virus [39]): >21 days
Activity (Yellow fever virus [40]): >21 days
Activity (Yellow fever virus [41]): 58 IU/L
Activity (Yellow fever virus [42]): 57 IU/L
Activity (Yellow fever virus [43]): 79 IU/L
Activity (Yellow fever virus [44]): 6 g
Activity (Yellow fever virus [45]): 6.1 g
Activity (Yellow fever virus [46]): 6.3 g
Activity (Yellow fever virus [47]): 2.9 g
CC50 [48]: 2900 µM
Ratio CC50/EC50 [49]: 207
Activity (Yellow fever virus [50]): 6 days
Activity (Yellow fever virus [51]): 7.4 days
Activity (Yellow fever virus [52]): 108 IU/L
Activity (Yellow fever virus [53]): 205 IU/L
